Assays:
[1] = target: T1, Prostaglandin E synthase (Homo sapiens) (UniProt O14684); test: Inhibition of mPGES-1 derived from IL1beta and TNFalpha stimulated human HeLa cells microsomal fraction using PGH2 as substrate at 1 uM preincubated for 30 mins prior to substrate addition measured after 1 min by LC-MS/MS analysis relative to control
T1 sequence (whole entry): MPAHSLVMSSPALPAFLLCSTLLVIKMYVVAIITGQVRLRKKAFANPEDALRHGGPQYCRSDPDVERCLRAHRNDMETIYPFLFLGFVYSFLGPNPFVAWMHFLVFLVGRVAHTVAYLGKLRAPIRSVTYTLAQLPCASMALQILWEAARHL
Procedure, shortened: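 Microsomes were pelleted by ultracentrifugation and resuspended in buffer with 2.5 mM GSH; protein was measured by Bradford. PGE₂ was read by LC-MS/MS after solid-phase extraction with deuterated standards; n ≥ 3.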

[2] = target: T2, Prostaglandin E synthase (Mus musculus) (UniProt Q9JM51); test: Inhibition of mPGES-1 derived from LPS stimulated mouse RAW264.7 cells microsomal fraction using PGH2 as substrate at 1 uM preincubated for 30 mins prior to substrate addition measured after 1 min by LC-MS/MS analysis relative to control
T2 sequence (whole entry): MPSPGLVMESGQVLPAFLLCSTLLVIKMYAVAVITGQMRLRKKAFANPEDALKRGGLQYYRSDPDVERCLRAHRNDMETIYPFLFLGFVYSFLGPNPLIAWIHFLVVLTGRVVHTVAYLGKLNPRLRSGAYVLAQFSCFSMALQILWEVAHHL
Procedure, shortened: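 Microsomes came from RAW 264.7 cells stimulated with LPS for 16 h. They were prepared by sonication and ultracentrifugation in 0.1 M potassium phosphate, pH 7.4, with GSH and protease inhibitors, and resuspended with 2.5 mM GSH; protein was measured by Bradford. Compound was tested at the stated final concentration. PGE₂ was quantified by LC-MS/MS after solid-phase extraction with PGE₂-d₄/PGD₂-d₄ standards; SEM, n ≥ 3.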

[3] = target: T2, Prostaglandin E synthase (Mus musculus); test: Inhibition of mPGES-1 derived from LPS stimulated mouse NIH3T3 cells microsomal fraction using PGH2 as substrate at 1 uM preincubated for 30 mins prior to substrate addition measured after 1 min by LC-MS/MS analysis relative to control
[4] = target: T3, Prostaglandin G/H synthase 1 (Ovis aries) (UniProt P05979); test: Inhibition of ovine COX1-mediated PGE2 synthesis using PGH2 as substrate at 1 uM by LC-MS/MS analysis relative to control
T3 sequence (whole entry): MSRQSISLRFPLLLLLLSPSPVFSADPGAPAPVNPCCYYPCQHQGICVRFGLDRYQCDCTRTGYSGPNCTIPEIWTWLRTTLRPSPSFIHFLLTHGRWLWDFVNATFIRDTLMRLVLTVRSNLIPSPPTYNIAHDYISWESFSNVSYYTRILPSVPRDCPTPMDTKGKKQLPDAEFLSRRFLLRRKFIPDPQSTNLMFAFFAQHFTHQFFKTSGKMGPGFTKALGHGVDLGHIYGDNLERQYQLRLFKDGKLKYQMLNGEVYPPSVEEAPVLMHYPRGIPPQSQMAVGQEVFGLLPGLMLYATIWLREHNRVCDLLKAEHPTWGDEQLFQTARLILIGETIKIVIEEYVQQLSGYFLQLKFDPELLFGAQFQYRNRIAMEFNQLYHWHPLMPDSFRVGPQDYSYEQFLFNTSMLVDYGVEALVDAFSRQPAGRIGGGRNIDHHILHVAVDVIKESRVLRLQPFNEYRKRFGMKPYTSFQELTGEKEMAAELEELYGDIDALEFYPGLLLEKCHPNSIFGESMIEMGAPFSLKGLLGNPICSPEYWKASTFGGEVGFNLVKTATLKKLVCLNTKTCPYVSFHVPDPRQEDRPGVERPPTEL
Procedure, shortened: (§1)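 Direct enzyme test with a COX inhibitor screening kit, run per the kit protocol: COX-1 was ovine, COX-2 human recombinant. […] Prostaglandins were quantified by LC-MS/MS after solid-phase extraction. Mean of n ≥ 3.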

[5] = target: T4, Prostaglandin G/H synthase 2 (Homo sapiens) (UniProt P35354); test: Inhibition of human recombinant COX2-mediated PGE2 synthesis using PGH2 as substrate at 1 uM by LC-MS/MS analysis relative to control; procedure, shortened: as §1
T4 sequence (whole entry): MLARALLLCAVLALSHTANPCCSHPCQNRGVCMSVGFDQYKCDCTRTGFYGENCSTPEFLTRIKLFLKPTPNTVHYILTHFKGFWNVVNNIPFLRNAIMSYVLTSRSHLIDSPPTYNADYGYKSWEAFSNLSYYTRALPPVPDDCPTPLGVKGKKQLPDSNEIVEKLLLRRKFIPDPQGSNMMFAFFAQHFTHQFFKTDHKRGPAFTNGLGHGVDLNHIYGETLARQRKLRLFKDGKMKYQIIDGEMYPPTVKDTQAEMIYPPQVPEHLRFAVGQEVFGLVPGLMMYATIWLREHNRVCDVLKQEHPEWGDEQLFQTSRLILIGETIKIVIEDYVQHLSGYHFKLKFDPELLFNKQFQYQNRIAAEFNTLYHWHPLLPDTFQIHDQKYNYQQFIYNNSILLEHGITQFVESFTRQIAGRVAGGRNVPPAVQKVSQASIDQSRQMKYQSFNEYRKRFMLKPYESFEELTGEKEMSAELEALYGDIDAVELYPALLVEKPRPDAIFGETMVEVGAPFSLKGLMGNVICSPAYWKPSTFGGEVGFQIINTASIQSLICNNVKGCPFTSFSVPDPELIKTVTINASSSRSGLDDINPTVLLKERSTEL

HeLa = test: Cytotoxicity against IL1beta and TNFalpha-stimulated human HeLa cells at 1 to 10 uM after 24 hrs by WST1 assay; format: cell-based
Procedure, shortened: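 HeLa cells were seeded at 3 × 10³ per well and grown 24 h at 37 °C. They were then stimulated with IL-1β (1 ng/mL) + TNFα (5 ng/mL) while treated with compound at 1, 10 or 100 μM, or DMSO, for 24 h. WST-1 was added for 90–150 min and absorbance read at 450 nm against 620 nm. Viability is percent of DMSO control, SEM, n ≥ 3.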

[6] = target: T1, Prostaglandin E synthase (Homo sapiens); test: Inhibition of mPGES-1 in IL1beta and TNFalpha-stimulated human HeLa cells assessed as PGE2 level after 24 hrs by LC-MS/MS analysis; format: cell-based
Procedure, shortened: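 HeLa cells (2 × 10⁴) were grown 24 h at 37 °C. The medium was then replaced with IL-1β (1 ng/mL) + TNFα (5 ng/mL), or PBS for unstimulated controls, together with compound at 1, 10 or 100 μM, or DMSO, for 24 h at 37 °C. Supernatant PGE₂ was quantified by LC-MS/MS after solid-phase extraction with deuterated standards. Inhibition is percent of DMSO control corrected for unstimulated background, SEM, n ≥ 3.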

| SMILES | inhibition [1] | further results |
| --- | --- | --- |
| CCCc1nc2ccc(NC(=O)C(C)(C)C)cc2c(=O)n1Cc1ccc(-c2cccc(Cl)c2)cc1 | 18.8% | – |
| CCCc1nc2ccc(NC(=O)Nc3ccccc3Cl)cc2c(=O)n1Cc1ccccc1Cl | 14.1% | – |
| CCCc1nc2ccc(NC(=O)c3c(Cl)cccc3Cl)cc2c(=O)n1Cc1cccc(Cl)c1 | 61.3% | – |
| O=C(Nc1ccc2nc(Cc3ccccc3)n(Cc3cccc(Cl)c3)c(=O)c2c1)c1ccccc1Cl | 67.2% | inhibition [2]: 3.8%; inhibition [3]: 17.8%; inhibition [4]: < 0%; inhibition [5]: < 0%; Activity (HeLa): Non-toxic; inhibition [6]: Dose-dependent effect |
| CCCc1nc2ccc(NC(=O)c3ccccc3F)cc2c(=O)n1Cc1ccc(-c2cccc(Cl)c2)cc1 | 30% | – |
| Cc1ccccc1C(=O)Nc1cc2c(=O)n(Cc3ccccc3)c(C)nc2cc1N1CCCC1 | 37.1% | – |
| CCCc1nc2ccc(NC(=O)c3cccs3)cc2c(=O)n1Cc1ccc(-c2cccc(Cl)c2)cc1 | 15.6% | – |
| CCCc1nc2ccc(NC(C)=O)cc2c(=O)n1Cc1ccc(-c2cccc(Cl)c2)cc1 | 14.8% | – |
| CCCc1nc2ccc(NC(=O)CCc3ccccc3)cc2c(=O)n1Cc1ccc(-c2cccc(Cl)c2)cc1 | 32.7% | – |
| Cc1ccc(-c2cc(C(F)(F)F)nn2-c2ccc(S(N)(=O)=O)cc2)cc1 | – | inhibition [6]: Dose-dependent effect |
| CCCc1nc2ccc(NC(=O)c3ccccc3Cl)cc2c(=O)n1Cc1ccc(-c2ccccc2OC)cc1 | 61.3% | – |
